Data published in ChEMBL document CHEMBL1275299, “Synthesis and anti-inflammatory activity of derivatives of coumarino-lignoid, cleomiscosin A and its methyl ether” (2010).

What was measured:
Type in all cases: functional
[1] = Antiinflammatory activity in Swiss albino mouse macrophage assessed as inhibition of LPS-induced IL-6 production at 1 ug/ml treated 30 mins before LPS challenge measured after 24 hrs by ELISA
Procedure, shortened: (§1)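 Peritoneal macrophages from 8-week-old female Swiss albino mice, elicited by i.p. 1% peptone (1 mL) 3 days before harvest and collected by PBS (pH 7.4) lavage, were used at 2 × 10^6 live cells/mL. Cells were kept in RPMI 1640 with 10% heat-inactivated FCS and penicillin/streptomycin at 37 °C, 5% CO2. Adherent cells were kept after 2 h. Compounds were given in DMSO, with a DMSO vehicle control. LPS was 0.5 µg/mL. Cytokines were measured in supernatants by mouse sandwich ELISA kits. n = 4, Student t-test versus vehicle.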

[2] = Antiinflammatory activity in Swiss albino mouse macrophage assessed as inhibition of LPS-induced IL1-beta production at 1 ug/ml treated 30 mins before LPS challenge measured after 24 hrs by ELISA; procedure, shortened: as §1
[3] = Antiinflammatory activity in Swiss albino mouse macrophage assessed as inhibition of LPS-induced TNFalpha production at 1 ug/ml treated 30 mins before LPS challenge measured after 24 hrs by ELISA; procedure, shortened: as §1
[4] = Antiinflammatory activity in Swiss albino mouse macrophage assessed as inhibition of LPS-induced IL-6 production at 10 ug/ml treated 30 mins before LPS challenge measured after 24 hrs by ELISA; procedure, shortened: as §1
[5] = Antiinflammatory activity in Swiss albino mouse macrophage assessed as inhibition of LPS-induced IL1-beta production at 10 ug/ml treated 30 mins before LPS challenge measured after 24 hrs by ELISA; procedure, shortened: as §1
[6] = Antiinflammatory activity in Swiss albino mouse macrophage assessed as inhibition of LPS-induced TNFalpha production at 10 ug/ml treated 30 mins before LPS challenge measured after 24 hrs by ELISA; procedure, shortened: as §1

Structure (SMILES)	inhibition at 1 µg/mL [1] [%]	inhibition at 1 µg/mL [2] [%]	inhibition at 1 µg/mL [3] [%]	inhibition at 10 µg/mL [4] [%]	inhibition at 10 µg/mL [5] [%]	inhibition at 10 µg/mL [6] [%]
O=C(O)Cc1ccccc1Nc1c(Cl)cccc1Cl [DICLOFENAC SODIUM]	51.1	38.5	46.5			
COc1cc([C@H]2Oc3c(OC)c([N+](=O)[O-])c4ccc(=O)oc4c3O[C@@H]2COC(C)=O)ccc1OC(C)=O	87.2	70.4	70.5	82	65.3	67.8
COc1ccc([C@H]2Oc3c(OC)c(Cl)c4ccc(=O)oc4c3O[C@@H]2CO)cc1OC	57.5	59.2	50.2	56.2	40.1	49.6
COc1cc([C@H]2Oc3c(OC)c([N+](=O)[O-])c4ccc(=O)oc4c3O[C@@H]2CO)c([N+](=O)[O-])cc1OC	86.4	72	76.6	80.2	70.2	78
COc1cc([C@H]2Oc3c(OC)c([N+](=O)[O-])c4ccc(=O)oc4c3O[C@@H]2CO[N+](=O)[O-])c([N+](=O)[O-])cc1OC	81.4	59.1	64.8	79	53.3	60.6
COc1cc([C@H]2Oc3c(OC)c(Br)c4ccc(=O)oc4c3O[C@@H]2COC(C)=O)ccc1O	60.2	55.3	54.5	52.5	58.8	54.2
COc1ccc([C@H]2Oc3c(OC)c(Br)c4ccc(=O)oc4c3O[C@@H]2CO)cc1OC	59.8	50.1	44.8	60	44.7	42
COc1cc([C@H]2Oc3c(OC)cc4ccc(=O)oc4c3O[C@@H]2COC(C)=O)ccc1O [DURANTIN A]	81.9	109	73.3	78.3	74.8	76.2
